From ChEMBL document CHEMBL1148348, “New manzamine alkaloids from an Indo-Pacific sponge. Pharmacokinetics, oral availability, and the significant activity of several manzamines against HIV-I, AIDS opportunistic infections, and inflammatory diseases” (J Med Chem, 2004)
Converted amounts (≈) assume the structure as drawn.

Experiments:
Cryptococcus neoformans [1] = experiment: Inhibitory concentration against Cryptococcus neoformans; Not active; type: functional, organism-based
Staphylococcus aureus [2] = experiment: Inhibitory concentration against Staphylococcus aureus; Not active; type: functional, organism-based
Staphylococcus aureus [3] = experiment: Inhibitory concentration against methicillin-resistant Staphylococcus aureus; Not active; type: functional, organism-based
[4] = tested on: Mycobacterium intracellulare; experiment: Inhibitory concentration against Mycobacterium intracellular; Not active; type: functional, organism-based
[5] = Inhibitory activity against thromboxane B2; set-up: species or system Rattus norvegicus
Summary of the method: (§1)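 Rat neonatal brain microglia stimulated with phorbol ester. Release of superoxide anion or thromboxane B2 is measured, and inhibition is expressed as IC50.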

Staphylococcus aureus [6] = experiment: Minimal inhibitory concentration against Staphylococcus aureus; Range is 0.5-6.25 ug/mL; type: functional
Rattus norvegicus [7] = organism: Rattus norvegicus; experiment: Inhibitory activity against superoxide anion generation in rat neonatal brain microglia cells; type: functional, cell-based; summary of the method: as §1
Rattus norvegicus [8] = organism: Rattus norvegicus; experiment: Concentration for 50% increase in lactate dehydrogenase release in rat neonatal brain microglia cells; type: functional
Summary of the method: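 Lactate dehydrogenase released from rat neonatal brain microglia serves as the marker of cell toxicity. The value is expressed as LDH50.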

[9] = tested on: Mycobacterium intracellulare; experiment: Minimal inhibitory concentration against Mycobacterium intracellular; Range is 0.5-6.25 ug/mL; type: functional
[10] = Apparent volume of distribution at 10 mg/kg in rat upon intravenous administration; type: ADME, organism-based; set-up: dose 10 mg/kg, route intravenous; conditions: in vivo
Summary of the method: (§2)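 Male Sprague-Dawley rats (280-320 g), jugular/carotid cannulated the day before, fasted until 12 h post-dose. Given 10 mg/kg iv as a 5 min jugular infusion, approx. 3 mg/mL in 10% v/v ethanol/50 mM tartrate buffer pH 3.0. Carotid blood sampled over 96 h; plasma by validated HPLC/MS (LOQ 10 ng/mL). Parameters estimated from mean plasma concentrations, n = 3.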

[11] = Tmax in rats; type: ADME, organism-based; conditions: rat, in vivo
Staphylococcus aureus [12] = experiment: Minimal inhibitory concentration against methicillin-resistant Staphylococcus aureus; Range is 0.5-6.25 ug/mL; type: functional
[13] = tested on: Human immunodeficiency virus 1; experiment: Effective concentration against HIV-1; type: functional, organism-based
[14] = Cmax in rats; type: ADME, organism-based; conditions: rat, in vivo
[15] = tested on: Mycobacterium intracellulare; experiment: Inhibitory concentration against Mycobacterium intracellular; type: functional, organism-based
[16] = Plasma clearance at 10 mg/kg in rat upon intravenous administration; type: ADME, organism-based; set-up: dose 10 mg/kg, route intravenous; summary of the method: as §2
[17] = Half-life at 10 mg/kg in rat upon intravenous administration; type: ADME, organism-based; set-up: dose 10 mg/kg, route intravenous; conditions: in vivo; summary of the method: as §2
Staphylococcus aureus [18] = experiment: Inhibitory concentration against Staphylococcus aureus; type: functional, organism-based
[19] = Partition coefficient (logP); type: physicochemical; conditions: octanol/water
Cryptococcus neoformans [20] = experiment: Inhibitory concentration against Cryptococcus neoformans; type: functional, organism-based
[21] = Oral bioavailability in rat; type: ADME, organism-based; conditions: in vivo
Staphylococcus aureus [22] = experiment: Inhibitory concentration against methicillin-resistant Staphylococcus aureus; type: functional, organism-based

| SMILES | IC50 (Cryptococcus neoformans [1]) | IC50 (Staphylococcus aureus [2]) | IC50 (Staphylococcus aureus [3]) | IC50 [4] | EC50 [13] [µM] | other results |
| --- | --- | --- | --- | --- | --- | --- |
| OC1=C[C@@]2(O)CC/C=C\CCCCN3CC[C@@H]1[C@]1(C[C@@H]4/C=C\CCCCN4[C@H]12)C3 [IRCINOL A] | Not Active | Not Active | – | – | – | – |
| O=C1CCCN2[C@@H](CC1)C[C@]13CN4CCCC/C=C\CC[C@](O)(C=C(c5nccc6c5[nH]c5ccccc56)C1CC4)[C@H]23 (stereo partly specified) [MANZAMINE E] | Not Active | Not Active | Not Active | – | – | – |
| O=CC1=C[C@@]2(O)CC/C=C\CCCCN3CC[C@@H]1[C@]1(C[C@@H]4/C=C\CCCCN4[C@H]12)C3 [IRCINAL] | Not Active | Not Active | Not Active | Not Active | – | – |
| Oc1cccc2c1[nH]c1c(C3=C[C@@]4(O)CC/C=C\CCCCN5CC[C@@H]3[C@]3(CC6/C=C\CCCCN6[C@H]34)C5)nccc12 (stereo partly specified) | – | – | – | – | – | IC50 [5]: > 30 µM; MIC (Staphylococcus aureus [6]): < 6.25 µg/mL; IC50 (Rattus norvegicus [7]): > 30 µM; LDH50 (Rattus norvegicus [8]): >30 µM; MIC [9]: < 6.25 µg/mL |
| Oc1cccc2c3cc[nH]c(C4=C[C@]56CC/C=C\CCCCN7CC[C@@H]4[C@]4(C[C@@H]8/C=C\CCC[C@@H](O5)N8[C@H]46)C7)c-3nc12 [12,28-OXA-8-HYDROXY-MANZAMINE A] | Not Active | Not Active | Not Active | Not Active | – | – |
| O=C1CCCN2[C@@H](CC1)C[C@]13CN4CCCC/C=C\CC[C@](O)(C=C(c5nccc6c5[nH]c5c(O)cccc56)C1CC4)[C@H]23 (stereo partly specified) [MANZAMINE F] | – | Not Active | Not Active | – | – | – |
| O[C@]12C=C(c3[nH]ccc4c5ccccc5nc3-4)[C@@H]3CCN(CCCC/C=C\CC1)C[C@@]31C[C@@H]3/C=C\CCCCN3[C@H]12 [MANZAMINE] | – | – | – | – | 4.2 | Vd [10]: 23.7 L/kg; Tmax [11]: 10 h; MIC (Staphylococcus aureus [12]): < 6.25 µg/mL; Cmax [14]: 1070 ng/mL; IC50 [15]: 0.35 µg/mL (≈ 0.638 µM); clearance [16]: 5.1 mL/min/kg; MIC (Staphylococcus aureus [6]): < 6.25 µg/mL; half-life [17]: 53.7 h; IC50 (Staphylococcus aureus [18]): 0.5 µg/mL (≈ 0.911 µM); logP [19]: 8.34; IC50 (Cryptococcus neoformans [20]): 3 µg/mL (≈ 5.47 µM); bioavailability [21]: 20.6%; IC50 (Staphylococcus aureus [22]): 0.7 µg/mL (≈ 1.28 µM); MIC [9]: < 6.25 µg/mL |
| C1=C(c2[nH]ccc3c4ccccc4nc2-3)[C@@H]2CCN3CCCC/C=C\CC[C@]14O[C@@H]1CCC/C=C\[C@H]5C[C@@]2(C3)[C@H]4N51 [12,28-OXAMANZAMINE A] | Not Active | Not Active | Not Active | Not Active | 22.2 | – |
| Cc1cn([C@H]2C[C@H](N=[N+]=[N-])[C@@H](CO)O2)c(=O)[nH]c1=O [ZIDOVUDINE] | – | – | – | – | 0.004 | – |
